According to ChEMBL document CHEMBL1811881, “Development of 3-substituted-androsterone derivatives as potent inhibitors of 17β-hydroxysteroid dehydrogenase type 3” (Bioorg Med Chem, 2011):
Activity calls are given as the source filed them. The calls are words filed in the database; no cut-off is given here.

How the values were obtained:
[1] = target: T1, 17-beta-hydroxysteroid dehydrogenase type 3 (Homo sapiens) (UniProt P37058); assay: Inhibition of 17Beta-HSD3 expressed in intact HEK293 cells assessed as transformation of [14C]-4-androstene-3,17-dione into [14C]-testosterone in presence of NADPH at 1 uM after 1 hr incubation; assay type: cell-based
T1 sequence (whole entry): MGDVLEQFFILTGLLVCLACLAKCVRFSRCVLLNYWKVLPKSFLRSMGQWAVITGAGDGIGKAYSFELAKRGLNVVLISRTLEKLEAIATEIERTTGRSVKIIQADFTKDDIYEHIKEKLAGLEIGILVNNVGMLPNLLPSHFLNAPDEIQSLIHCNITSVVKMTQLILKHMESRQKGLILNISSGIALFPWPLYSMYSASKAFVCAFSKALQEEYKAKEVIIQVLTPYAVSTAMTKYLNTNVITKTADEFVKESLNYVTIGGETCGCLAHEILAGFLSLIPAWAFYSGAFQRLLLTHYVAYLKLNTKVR
Summary of the method: (§1)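 HEK-293 cells were grown in MEM with 10% FBS at 37 °C under 5% CO2, seeded at 200,000 cells/well, and transfected with 2 µg/well of a 17β-HSD3 expression plasmid. Intact cells then got 50 nM [4-14C]-4-androstene-3,17-dione plus inhibitor in ethanol (0.5% v/v) for 1 h. Radiolabelled steroids were extracted from the medium and quantified. Triplicate; % transformation was used to derive IC50.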

[2] = target: T1, 17-beta-hydroxysteroid dehydrogenase type 3 (Homo sapiens); assay: Inhibition of 17Beta-HSD3 expressed in homogenized HEK293 cells assessed as transformation of [14C]-4-androstene-3,17-dione into [14C]-testosterone in presence of NADPH at 1 uM; assay type: cell-based
Summary of the method: (§2)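 HEK-293 cells overexpressing 17β-HSD3 were briefly homogenized. The enzyme assay measured conversion of 50 nM [4-14C]-4-androstene-3,17-dione to [14C]-testosterone with NADPH in excess (5 mM). Inhibitor was dissolved in ethanol, and the ethanol-only control was used to derive % inhibition at each concentration. Error 10%.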

[3] = target: T1, 17-beta-hydroxysteroid dehydrogenase type 3 (Homo sapiens); assay: Inhibition of 17Beta-HSD3 expressed in homogenized HEK293 cells assessed as transformation of [14C]-4-androstene-3,17-dione into [14C]-testosterone in presence of NADPH at 0.01 uM; assay type: cell-based; summary of the method: as §2
[4] = target: T1, 17-beta-hydroxysteroid dehydrogenase type 3 (Homo sapiens); assay: Inhibition of 17Beta-HSD3 expressed in homogenized HEK293 cells assessed as transformation of [14C]-4-androstene-3,17-dione into [14C]-testosterone in presence of NADPH at 0.1 uM; assay type: cell-based; summary of the method: as §2
[5] = target: T1, 17-beta-hydroxysteroid dehydrogenase type 3 (Homo sapiens); assay: Inhibition of 17Beta-HSD3 expressed in intact HEK293 cells assessed as transformation of [14C]-4-androstene-3,17-dione into [14C]-testosterone in presence of NADPH at 0.1 uM after 1 hr incubation; assay type: cell-based; summary of the method: as §1
[6] = target: T2, Androgen receptor (Mus musculus) (UniProt P19091); assay: Activation of androgen receptor in androgen-sensitive (AR+) mouse Shionogi cells assessed as stimulation of cell proliferation after 10 days at 1 uM relative to control
T2 sequence (whole entry): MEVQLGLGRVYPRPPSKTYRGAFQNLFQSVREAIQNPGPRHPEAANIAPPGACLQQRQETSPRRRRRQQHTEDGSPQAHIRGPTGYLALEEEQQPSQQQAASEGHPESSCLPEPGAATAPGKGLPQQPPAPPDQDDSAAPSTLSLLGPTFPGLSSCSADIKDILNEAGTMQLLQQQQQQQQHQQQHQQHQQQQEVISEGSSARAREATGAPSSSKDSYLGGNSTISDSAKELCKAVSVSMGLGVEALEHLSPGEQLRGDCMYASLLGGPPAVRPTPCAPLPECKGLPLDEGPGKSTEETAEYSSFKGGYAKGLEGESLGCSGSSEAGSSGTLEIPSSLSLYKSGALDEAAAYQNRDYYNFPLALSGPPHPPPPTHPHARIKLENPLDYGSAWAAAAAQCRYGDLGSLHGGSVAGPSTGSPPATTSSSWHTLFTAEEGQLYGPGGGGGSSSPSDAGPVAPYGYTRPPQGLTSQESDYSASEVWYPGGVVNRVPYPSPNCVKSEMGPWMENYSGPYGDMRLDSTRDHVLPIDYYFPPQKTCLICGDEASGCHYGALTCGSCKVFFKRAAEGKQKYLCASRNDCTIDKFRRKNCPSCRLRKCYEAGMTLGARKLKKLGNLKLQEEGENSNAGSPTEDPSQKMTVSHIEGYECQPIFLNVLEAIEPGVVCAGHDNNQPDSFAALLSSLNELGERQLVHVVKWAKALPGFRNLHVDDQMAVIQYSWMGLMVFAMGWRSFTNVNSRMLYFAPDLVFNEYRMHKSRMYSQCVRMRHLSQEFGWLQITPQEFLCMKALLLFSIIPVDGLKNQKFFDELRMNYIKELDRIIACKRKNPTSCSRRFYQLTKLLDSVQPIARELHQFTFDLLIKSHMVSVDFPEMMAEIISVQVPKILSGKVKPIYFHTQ
Summary of the method: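 Androgen-sensitive (AR+) Shionogi cells. Inhibitors and reference compounds were each tested at 0.1 and 1.0 µM. Androgenicity is reported as % cell proliferation versus control, with basal proliferation set to 100%. DHT (0.1 µM) served as androgen reference and hydroxyflutamide as antiandrogen. Data are mean ± SEM of one experiment in triplicate.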

| SMILES | inhibition [1] [%] | inhibition [2] [%] | inhibition [3] [%] | inhibition [4] [%] | inhibition [5] [%] | Activity [6] |
| --- | --- | --- | --- | --- | --- | --- |
| CN(Cc1ccccc1)C[C@@]1(O)CC[C@@]2(C)[C@@H](CC[C@@H]3[C@@H]2CC[C@]2(C)C(=O)CC[C@@H]32)C1 | 92 | 89 | 28 | 79 | 48 |  |
| C[C@]12CC[C@](O)(CN3CCN(Cc4cccc(SC(F)(F)F)c4)CC3)C[C@@H]1CC[C@@H]1[C@@H]2CC[C@]2(C)C(=O)CC[C@@H]12 | 62 |  | 3 | 91 |  |  |
| C[C@]12CC[C@](O)(CN3CCC(Cc4ccccc4)CC3)C[C@@H]1CC[C@@H]1[C@@H]2CC[C@]2(C)C(=O)CC[C@@H]12 | 52 | 90 | 40 | 82 |  |  |
| C[C@]12CC[C@](O)(CN3CCC(N4CCCCC4)CC3)C[C@@H]1CC[C@@H]1[C@@H]2CC[C@]2(C)C(=O)CC[C@@H]12 | 20 | 69 | 0 | 4 |  |  |
| C[C@]12CC[C@](O)(CN3CCN(c4ccccc4)CC3)C[C@@H]1CC[C@@H]1[C@@H]2CC[C@]2(C)C(=O)CC[C@@H]12 | 68 | 89 | 13 | 78 |  |  |
| C[C@@H]1CN(Cc2cccc(SC(F)(F)F)c2)[C@@H](C)CN1C[C@@]1(O)CC[C@@]2(C)[C@@H](CC[C@@H]3[C@@H]2CC[C@]2(C)C(=O)CC[C@@H]32)C1 | 58 |  | 18 | 88 |  |  |
| C[C@]12CC[C@@]3(C[C@@H]1CC[C@@H]1[C@@H]2CC[C@]2(C)C(=O)CC[C@@H]12)CN(Cc1ccccc1)C(=O)O3 |  | 93 | 21 | 86 | 44 | inactive |
| C[C@@H]1CN(Cc2cccnc2)[C@@H](C)CN1C[C@@]1(O)CC[C@@]2(C)[C@@H](CC[C@@H]3[C@@H]2CC[C@]2(C)C(=O)CC[C@@H]32)C1 | 58 |  | 17 | 47 |  |  |
| C[C@@H]1CN(Cc2cccc(C(F)(F)F)c2)[C@@H](C)CN1C[C@@]1(O)CC[C@@]2(C)[C@@H](CC[C@@H]3[C@@H]2CC[C@]2(C)C(=O)CC[C@@H]32)C1 | 78 |  | 31 | 89 |  |  |
| C[C@]12CC[C@](O)(CN3CCN(C(=O)C4CCCCC4)CC3)C[C@@H]1CC[C@@H]1[C@@H]2CC[C@]2(C)C(=O)CC[C@@H]12 | 70 |  | 19 | 75 |  |  |
| C[C@]12CC[C@](O)(CN3CCN(Cc4cccnc4)CC3)C[C@@H]1CC[C@@H]1[C@@H]2CC[C@]2(C)C(=O)CC[C@@H]12 | 63 |  | 10 | 33 |  |  |
| C[C@]12CC[C@](O)(Cc3ccccc3)C[C@@H]1CC[C@@H]1[C@@H]2CC[C@]2(C)C(=O)CC[C@@H]12 |  |  |  |  |  | 396% |
| C[C@]12CC[C@](O)(CN3CCCCC3)C[C@@H]1CC[C@@H]1[C@@H]2CC[C@]2(C)C(=O)CC[C@@H]12 | 23 | 69 | 9 | 19 |  |  |
| CCCN(CCN1C[C@]2(CC[C@@]3(C)[C@@H](CC[C@@H]4[C@@H]3CC[C@]3(C)C(=O)CC[C@@H]43)C2)OC1=O)C(=O)CC |  | 80 | 0 | 35 | 25 |  |
| CCCCN(CCCC)C[C@@]1(O)CC[C@@]2(C)[C@@H](CC[C@@H]3[C@@H]2CC[C@]2(C)C(=O)CC[C@@H]32)C1 | 90 | 85 | 13 | 70 | 53 |  |
| C[C@]12CC[C@@]3(C[C@@H]1CC[C@@H]1[C@@H]2CC[C@]2(C)C(=O)CC[C@@H]12)CN(CCBr)C(=O)O3 |  | 93 | 17 | 69 | 31 |  |
| C[C@]12CC[C@@]3(C[C@@H]1CC[C@@H]1[C@@H]2CC[C@]2(C)C(=O)CC[C@@H]12)CN(C1CCCCC1)C(=O)O3 |  | 78 | 13 | 75 | 29 |  |
| C[C@]12CC[C@](O)(CN3CCN(S(=O)(=O)c4cccc(C(F)(F)F)c4)CC3)C[C@@H]1CC[C@@H]1[C@@H]2CC[C@]2(C)C(=O)CC[C@@H]12 | 71 |  | 21 | 82 |  |  |
| CCN(CCN1C[C@]2(CC[C@@]3(C)[C@@H](CC[C@@H]4[C@@H]3CC[C@]3(C)C(=O)CC[C@@H]43)C2)OC1=O)Cc1ccccc1 |  | 93 | 14 | 71 | 40 |  |
| CCN(CCN1C[C@]2(CC[C@@]3(C)[C@@H](CC[C@@H]4[C@@H]3CC[C@]3(C)C(=O)CC[C@@H]43)C2)OC1=O)C1CCCCC1 |  | 72 | 2 | 21 | 2 |  |
| CCN(CC)C[C@@]1(O)CC[C@@]2(C)[C@@H](CC[C@@H]3[C@@H]2CC[C@]2(C)C(=O)CC[C@@H]32)C1 | 14 | 60 | 0 | 10 |  |  |
| Cc1ccc(CN2C[C@]3(CC[C@@]4(C)[C@@H](CC[C@@H]5[C@@H]4CC[C@]4(C)C(=O)C(C)(C)C[C@@H]54)C3)OC2=O)cc1 |  | 74 | 2 | 22 | 18 |  |
| Cc1cccc(OCCN2C[C@]3(CC[C@@]4(C)[C@@H](CC[C@@H]5[C@@H]4CC[C@]4(C)C(=O)CC[C@@H]54)C3)OC2=O)c1 |  | 95 | 13 | 85 | 40 |  |
| CN1CCN(C[C@@]2(O)CC[C@@]3(C)[C@@H](CC[C@@H]4[C@@H]3CC[C@]3(C)C(=O)CC[C@@H]43)C2)CC1 |  | 40 | 0 | 0 | 2 |  |
| C[C@]12CC[C@](O)(CN3CCN(Cc4cccc(Cl)c4)CC3)C[C@@H]1CC[C@@H]1[C@@H]2CC[C@]2(C)C(=O)CC[C@@H]12 | 75 |  | 26 | 85 |  |  |
| C[C@]12CC[C@](O)(CN3CCN(Cc4ccccc4)CC3)C[C@@H]1CC[C@@H]1[C@@H]2CC[C@]2(C)C(=O)CC[C@@H]12 | 80 | 90 | 35 | 72 | 37 |  |
| C[C@@H]1CN(Cc2cccc(Cl)c2)[C@@H](C)CN1C[C@@]1(O)CC[C@@]2(C)[C@@H](CC[C@@H]3[C@@H]2CC[C@]2(C)C(=O)CC[C@@H]32)C1 | 55 |  | 26 | 84 |  |  |
| Cc1cccc(S(=O)(=O)CCN2C[C@]3(CC[C@@]4(C)[C@@H](CC[C@@H]5[C@@H]4CC[C@]4(C)C(=O)CC[C@@H]54)C3)OC2=O)c1 |  | 93 | 0 | 52 | 5 |  |
